# Key:
# SARS-CoV-2 [1] = assay: Antiviral activity against SARS-COV 2 infected in human Calu-3 cells assessed as inhibition of viral replication at MOI of 0.01 and incubated after 2 hrs post infection for 48 hrs by direct yield reduction assay; assay type: functional, organism-based; conditions: Severe acute respiratory syndrome coronavirus 2, Calu-3
# [2] = (§1) Cytotoxicity against human Calu-3 cells infected with SARS-COV-2 by celltiter-glo luminescent cell viability assay; assay type: cell-based; conditions: Calu-3 cells infected with SARS-COV-2
# Outline: (§2)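 Compound-exposed cells assessed by CellTiter-Glo luminescence versus DMSO control; CC50 from dose-response.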
# [3] = Selectivity index, ratio of CC50 for human Calu-3 cells infected with SARS-COV-2 to IC50 for SARS-COV 2 infected in human Calu-3 cells; assay type: toxicity, cell-based; conditions: read-out: Selectivity Index
# SARS-CoV-2 [4] = assay: Antiviral activity against SARS-COV 2 infected in human Calu-3 cells assessed as inhibition of viral replication at MOI of 0.01 followed by removal of test compound after cell virus adsorption incubated for 72 hrs by ENTRY-DYRA method; assay type: functional, organism-based; conditions: Severe acute respiratory syndrome coronavirus 2, Calu-3, 72 h
# [5] = Selectivity index, ratio of CC50 for African green monkey Vero E6 cells infected with SARS-COV-2 to IC50 for SARS-COV 2 infected in monkey Vero E6 cells; assay type: toxicity, cell-based, Vero C1008; conditions: read-out: Selectivity Index
# SARS-CoV-2 [6] = assay: Antiviral activity against SARS-COV 2 infected in human Huh-7 cells; assay type: functional, organism-based; conditions: Severe acute respiratory syndrome coronavirus 2, Huh-7
# [7] = Selectivity index, ratio of CC50 for human Caco-2 cells infected with SARS-COV-2 to IC50 of SARS-COV 2 infected in human Caco-2 cells; assay type: toxicity, cell-based; conditions: read-out: Selectivity Index
# [8] = Selectivity index, ratio of CC50 for human Huh-7 cells infected with SARS-COV-2 to IC50 for SARS-COV 2 infected in human Huh-7; assay type: toxicity; conditions: read-out: Selectivity Index
# SARS-CoV-2 [9] = assay: Antiviral activity against SARS-COV 2 infected in human Caco-2 cells assessed as inhibition of viral replication at MOI of 0.01 and incubated after 2 hrs post infection for 48 hrs by immunodetection assay; assay type: functional, organism-based; conditions: Severe acute respiratory syndrome coronavirus 2, Caco-2
# SARS-CoV-2 [10] = assay: Antiviral activity against SARS-COV 2 infected in African green monkey Vero E6 cells; assay type: functional, organism-based; conditions: Severe acute respiratory syndrome coronavirus 2, Vero C1008
# Caco-2 = assay: Cytotoxicity against human Caco2 cells infected with SARS-COV-2 assessed as reduction in cell viability by celltiter-glo luminescent cell viability assay; assay type: cell-based; outline: as §2
# SARS-CoV-2 [11] = assay: Antiviral activity against SARS-COV 2 infected in human Caco-2 cells; assay type: functional, organism-based; conditions: Severe acute respiratory syndrome coronavirus 2, Caco-2
# Calu-3 = assay: as §1; assay type: cell-based; conditions: calu-3; outline: as §2
# Vero C1008 = assay: (§3) Cytotoxicity against African green monkey Vero E6 cells infected with SARS-COV-2 by celltiter-glo luminescent cell viability assay; assay type: cell-based; conditions: chlorocebus sabaeus, vero c1008; outline: as §2
# SARS-CoV-2 [12] = assay: Antiviral activity against SARS-COV 2 infected in monkey Vero E6 cells assessed as inhibition of viral replication at MOI of 0.01 and incubated after 2 hrs post infection for 48 hrs by direct yield reduction assay; assay type: functional, organism-based; conditions: Severe acute respiratory syndrome coronavirus 2, Vero C1008
# SARS-CoV-2 [13] = assay: Antiviral activity against SARS-COV 2 infected in human Huh-7 cells assessed as inhibition of viral replication at MOI of 0.01 and incubated after 2 hrs post infection for 48 hrs by direct yield reduction assay; assay type: functional, organism-based; conditions: Severe acute respiratory syndrome coronavirus 2, Huh-7
# Huh-7 = assay: Cytotoxicity against human Huh-7 cells infected with SARS-COV-2 assessed as reduction in cell viability by celltiter-glo luminescent cell viability assay; assay type: cell-based; conditions: huh-7; outline: as §2
# Influenza A virus [14] = assay: Antiviral activity against Influenza A Puerto Rico/8/34/H1N1 infected in MDCK cells assessed as inhibition of viral replication measured in supernatants of infected cells after 24 hrs by hemagglutination assay; assay type: functional, organism-based; conditions: A/Puerto Rico/8/1934(H1N1)
# [15] = Selectivity index, ratio of CC50 for human Huh-7 cells to IC50 for West Nile virus lineage 1 (Italy/2009) infected in pre-seeded Huh-7 cells assessed as inhibition of viral replication incubated for 48 hrs by immunodetection based plaque reduction assay; assay type: toxicity, cell-based; conditions: read-out: Selectivity Index
# [16] = Selectivity index, ratio of CC50 for human A549 cells to IC50 for Influenza A Puerto Rico/8/34/H1N1 infected in human A549 cells; assay type: toxicity, cell-based; conditions: read-out: Selectivity Index
# Outline: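 MDCK or A549 cells (2.5 × 10⁵/well) infected with A/Puerto Rico/8/34 H1N1 for 1 h at 37 °C, then washed. Compound (0.5–20 μM) added in 2% FBS medium for 24 h, with DMSO final ≤0.2%. Virus in supernatants read by hemagglutination. CC₅₀ by MTT (2 × 10⁴ cells/well, same concentrations, 24 h, absorbance 570 nm). SI = CC₅₀/IC₅₀.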
# [17] = Cytotoxicity against human Huh-7 cells assessed as reduction in cell viability by Celltiter-Glo luminescent cell viability assay; assay type: cell-based; conditions: Huh-7 cells; outline: as §2
# [18] = Selectivity index, ratio of CC50 for human Huh-7 cells to IC50 for Dengue virus serotype 2 New Guinea C infected in pre-seeded Huh-7 cells assessed as inhibition of viral replication incubated for 72 hrs by immunodetection based plaque reduction assay; assay type: toxicity, cell-based; conditions: read-out: Selectivity Index
# Zika virus [19] = assay: Antiviral activity against Zika virus H/PF/2013 infected in pre-seeded Huh-7 cells assessed as inhibition of viral replication incubated for 72 hrs by immunodetection based plaque reduction assay; assay type: functional, organism-based; conditions: H/PF/2013, Huh-7, 72 h
# Influenza A virus [20] = assay: Antiviral activity against Influenza A Puerto Rico/8/34/H1N1 infected in human A549 cells assessed as inhibition of viral replication after 24 hrs by hemagglutination assay; assay type: functional, organism-based; conditions: A/Puerto Rico/8/1934(H1N1), A549, 24 h
# [21] = Selectivity index, ratio of CC50 for human Huh-7 cells to IC50 for Zika virus H/PF/2013 infected in pre-seeded Huh-7 cells assessed as inhibition of viral replication incubated for 72 hrs by immunodetection based plaque reduction assay; assay type: toxicity, cell-based; conditions: read-out: Selectivity Index
# [22] = Cytotoxicity against human A549 cells assessed as reduction in cell viability measured after 24 hrs by MTT assay; assay type: cell-based; conditions: A549 cells
# West Nile virus [23] = assay: Antiviral activity against West Nile virus lineage 1 (Italy/2009) infected in pre-seeded Huh-7 cells assessed as inhibition of viral replication incubated for 48 hrs by immunodetection based plaque reduction assay; assay type: functional, organism-based; conditions: Huh-7, 48 h
# [24] = Selectivity index, ratio of CC50 for human Huh-7 cells to IC50 for Zika virus H/PF/2013 infected in pre-seeded Huh-7 cells assessed as inhibition of viral replication incubated for 72 hrs by immunodetection based direct yield reduction assay; assay type: toxicity, cell-based; conditions: read-out: Selectivity Index
# Outline: (§4)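 Direct yield reduction in Huh7 cells (7000/well), infected with 50 TCID₅₀ of DENV or ZIKV, or 25 TCID₅₀ of WNV. Adsorption 1 h at 37 °C, then virus removed and serial compound dilutions added. Incubated 72 h (DENV, ZIKV) or 48 h (WNV). Viral antigen immunodetected on the monolayer. IC₅₀ by non-linear regression, mean of three experiments. SI = CC₅₀ (Huh7, CellTiter-Glo luminescence)/IC₅₀.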
# [25] = Selectivity index, ratio of CC50 for human Huh-7 cells to IC50 for West Nile virus lineage 1 (Italy/2009) infected in pre-seeded Huh-7 cells assessed as inhibition of viral replication incubated for 48 hrs by immunodetection based direct yield reduction assay; assay type: toxicity, cell-based; conditions: read-out: Selectivity Index; outline: as §4
# Zika virus [26] = assay: Antiviral activity against Zika virus H/PF/2013 infected in pre-seeded Huh-7 cells assessed as inhibition of viral replication incubated for 72 hrs by immunodetection based secondary yield reduction assay; assay type: functional, organism-based; conditions: H/PF/2013, Huh-7, 72 h
# dengue virus type 2 [27] = assay: Antiviral activity against Dengue virus serotype 2 New Guinea C infected in pre-seeded Huh-7 cells assessed as inhibition of viral replication incubated for 72 hrs by immunodetection based plaque reduction assay; assay type: functional, organism-based; conditions: Huh-7, 72 h
# [28] = Selectivity index, ratio of CC50 for human Huh-7 cells to IC50 for Zika virus H/PF/2013 infected in pre-seeded Huh-7 cells assessed as inhibition of viral replication incubated for 72 hrs by immunodetection based secondary yield reduction assay; assay type: toxicity, cell-based; conditions: read-out: Selectivity Index
# Zika virus [29] = assay: Antiviral activity against Zika virus H/PF/2013 infected in pre-seeded Huh-7 cells assessed as inhibition of viral replication incubated for 72 hrs by immunodetection based direct yield reduction assay; assay type: functional, organism-based; conditions: H/PF/2013, Huh-7, 72 h; outline: as §4
# [30] = Selectivity index, ratio of CC50 for human Huh-7 cells to IC50 for Dengue virus serotype 2 New Guinea C infected in pre-seeded Huh-7 cells assessed as inhibition of viral replication incubated for 72 hrs by immunodetection based direct yield reduction assay; assay type: toxicity, cell-based; conditions: read-out: Selectivity Index; outline: as §4
# [31] = Cytotoxicity against MDCK cells assessed as reduction in cell viability measured after 24 hrs by MTT assay; assay type: cell-based, Canis lupus familiaris; conditions: dog, MDCK cells
# [32] = as §3; assay type: cell-based, Vero C1008; conditions: chlorocebus sabaeus, Vero E6 cells infected with SARS-COV-2; outline: as §2
# [33] = Selectivity index, ratio of CC50 for human Huh-7 cells to IC50 for Dengue virus serotype 2 New Guinea C infected in pre-seeded Huh-7 cells assessed as inhibition of viral replication incubated for 72 hrs by immunodetection based secondary yield reduction assay; assay type: toxicity, cell-based; conditions: read-out: Selectivity Index
# West Nile virus [34] = assay: Antiviral activity against West Nile virus lineage 1 (Italy/2009) infected in pre-seeded Huh-7 cells assessed as inhibition of viral replication incubated for 48 hrs by immunodetection based direct yield reduction assay; assay type: functional, organism-based; conditions: West Nile virus, lineage 1 (Italy/2009), Huh-7, 48 h; read-out: IC50
# dengue virus type 2 [35] = assay: Antiviral activity against Dengue virus serotype 2 New Guinea C infected in pre-seeded Huh-7 cells assessed as inhibition of viral replication incubated for 72 hrs by immunodetection based direct yield reduction assay; assay type: functional, organism-based; conditions: Dengue virus, New Guinea C, Huh-7, 72 h; read-out: IC50
structure (smiles),measurement,setting,value
CN(C)C(=O)COC(=O)Cc1ccc(OC(=O)c2ccc(NC(=N)N)cc2)cc1 [CAMOSTAT],IC50,SARS-CoV-2 [1],0.82 µM
same,CC50,[2],200 µM
same,selectivity ratio,[3],243
same,IC50,SARS-CoV-2 [4],0.04 µM
CCC(CC)COC(=O)[C@H](C)N[P@](=O)(OC[C@H]1O[C@@](C#N)(c2ccc3c(N)ncnn23)[C@H](O)[C@@H]1O)Oc1ccccc1 [REMDESIVIR],selectivity ratio,[5],28
same,IC50,SARS-CoV-2 [1],0.11 µM
same,IC50,SARS-CoV-2 [6],0.002 µM
same,selectivity ratio,[7],8000
same,selectivity ratio,[8],19200
same,IC50,SARS-CoV-2 [9],0.01 µM
same,IC50,SARS-CoV-2 [10],26.9 µM
same,CC50,Caco-2,80 µM
same,IC50,SARS-CoV-2 [11],0.38 µM
same,CC50,Calu-3,97 µM
same,CC50,Vero C1008,166 µM
same,IC50,SARS-CoV-2 [12],6 µM
same,IC50,SARS-CoV-2 [13],0.004 µM
same,selectivity ratio,[3],882
same,CC50,Huh-7,77 µM
NC(=O)c1ncn([C@@H]2O[C@H](CO)[C@@H](O)[C@H]2O)n1 [RIBAVIRIN],IC50,Influenza A virus [14],9.5 µM
same,selectivity ratio at 48 h,[15],30
same,selectivity ratio,[16],> 1.3
same,CC50,[17],200 µM
same,selectivity ratio at 72 h,[18],49
same,IC50,Zika virus [19],2.2 µM
same,IC50,Influenza A virus [20],37.4 µM
same,selectivity ratio at 72 h,[21],91
same,CC50 at 24 h,[22],> 50 µM
same,IC50,West Nile virus [23],6.7 µM
same,selectivity ratio at 72 h,[24],53
same,selectivity ratio at 48 h,[25],21
same,IC50,Zika virus [26],4.4 µM
same,IC50,dengue virus type 2 [27],4.1 µM
same,selectivity ratio at 72 h,[28],45
same,IC50,Zika virus [29],3.8 µM
same,selectivity ratio at 72 h,[30],26
same,CC50 at 24 h,[31],> 50 µM
same,CC50,[32],> 400 µM
same,IC50,SARS-CoV-2 [12],110 µM
same,selectivity ratio at 72 h,[33],50
same,IC50,West Nile virus [34],9.5 µM
same,IC50,dengue virus type 2 [35],7.6 µM

# — ChEMBL document CHEMBL4842338, “System-oriented optimization of multi-target 2,6-diaminopurine derivatives: Easily accessible broad-spectrum antivirals active against flaviviruses, influenza virus and SARS-CoV-2” (Eur J Med Chem, 2021)
